Assay results taken from ChEMBL document CHEMBL4689842, “EUbOPEN Chemogenomics Library wave 1” (2021).

Columns and labels:
Type in all cases: toxicity, cell-based
Fibroblast = assay: Incucyte cell viability with human fibroblast; conditions: 10 µM, compound concentration 10 uM; note: filed as whole numbers so only -1 and 0 and 1 occur
HEK-293T [1] = assay: Multiplex assay against HEK293T; conditions: human;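 for Population Tubulin-Different-Phenotype (%): share of the cells with healthy nuclei that show this phenotype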
Outline: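 Per cents of healthy-nucleus cells form the tubulin, mitochondrial-mass and membrane-permeability phenotype values. Live cells were stained at seeding with Hoechst33342, BioTracker Green Microtubule Cytoskeleton Dye, MitoTracker Red and Annexin V Alexa Fluor 680. After compound addition they were imaged on a CQ1 microscope at 37°C and 5% CO2, and CellPathfinder machine-learning gating split them into Hoechst high-intensity objects or normal cells, normal cells into healthy, pyknosed or fragmented nuclei, and pyknosed cells into mitotic or apoptotic.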

HEK-293T [2] = assay: Incucyte cell viability with HEK293T; conditions: human, 10 µM, compound concentration 10 uM; note: filed as whole numbers so only -1 and 0 and 1 occur
[3] = 0 h, replicate number 2, timepoint 0 hours
[4] = 6 h, replicate number 1, timepoint 6 hours
[5] = 12 h, replicate number 1, timepoint 12 hours
[6] = 18 h, replicate number 1, timepoint 18 hours
[7] = 24 h, replicate number 1, timepoint 24 hours
[8] = 12 h, 1 µM, compound concentration 1 uM, replicate 1
[9] = 12 h, 1 µM, compound concentration 1 uM, replicate 2
[10] = 12 h, 10 µM, compound concentration 10 uM, replicate 1
[11] = 12 h, 10 µM, compound concentration 10 uM, replicate 2
[12] = 24 h, 1 µM, compound concentration 1 uM, replicate 1
[13] = 24 h, 1 µM, compound concentration 1 uM, replicate 2
[14] = 24 h, 10 µM, compound concentration 10 uM, replicate 1
[15] = 24 h, 10 µM, compound concentration 10 uM, replicate 2
[16] = 48 h, 1 µM, compound concentration 1 uM, replicate 1
[17] = 48 h, 1 µM, compound concentration 1 uM, replicate 2
[18] = 48 h, 10 µM, compound concentration 10 uM, replicate 1
[19] = 48 h, 10 µM, compound concentration 10 uM, replicate 2

SMILES: CC(=O)c1cc(-c2cc(C(=O)NC3CC3)ccc2C)c2ncccn12
- Growth Rate (Fibroblast; [3]): 1
- Growth Rate (Fibroblast; [4]): 0
- Growth Rate (Fibroblast; [5]): 0
- Growth Rate (Fibroblast; [6]): 0
- Growth Rate (Fibroblast; [7]): 0
- Population Apoptotic (%) (HEK-293T [1]; [8]): 51%
- Population Fragmented Nuclei (%) (HEK-293T [1]; [8]): 11%
- Population Healthy Nuclei (%) (HEK-293T [1]; [8]): 27%
- Population Hoechst High Intensity Objects (%) (HEK-293T [1]; [8]): 12%
- Population Membrane Permeable-Phenotype (%) (HEK-293T [1]; [8]): 3%
- Population Mitochondria Different-Phenotype (%) (HEK-293T [1]; [8]): 59%
- Population Mitotic Cells (%) (HEK-293T [1]; [8]): 48%
- Population Normal (%) (HEK-293T [1]; [8]): 87%
- Population Pyknosed Nuclei (%) (HEK-293T [1]; [8]): 61%
- Population Tubulin-Different-Phenotype (%) (HEK-293T [1]; [8]): 36%
- Total Cell Count (HEK-293T [1]; [8]): 275
- Population Apoptotic (%) (HEK-293T [1]; [9]): 16%
- Population Fragmented Nuclei (%) (HEK-293T [1]; [9]): 1%
- Population Healthy Nuclei (%) (HEK-293T [1]; [9]): 48%
- Population Hoechst High Intensity Objects (%) (HEK-293T [1]; [9]): 3%
- Population Membrane Permeable-Phenotype (%) (HEK-293T [1]; [9]): 5%
- Population Mitochondria Different-Phenotype (%) (HEK-293T [1]; [9]): 17%
- Population Mitotic Cells (%) (HEK-293T [1]; [9]): 83%
- Population Normal (%) (HEK-293T [1]; [9]): 96%
- Population Pyknosed Nuclei (%) (HEK-293T [1]; [9]): 49%
- Population Tubulin-Different-Phenotype (%) (HEK-293T [1]; [9]): 21%
- Total Cell Count (HEK-293T [1]; [9]): 271
- Population Apoptotic (%) (HEK-293T [1]; [10]): 50%
- Population Fragmented Nuclei (%) (HEK-293T [1]; [10]): 12%
- Population Healthy Nuclei (%) (HEK-293T [1]; [10]): 29%
- Population Hoechst High Intensity Objects (%) (HEK-293T [1]; [10]): 15%
- Population Membrane Permeable-Phenotype (%) (HEK-293T [1]; [10]): 4%
- Population Mitochondria Different-Phenotype (%) (HEK-293T [1]; [10]): 81%
- Population Mitotic Cells (%) (HEK-293T [1]; [10]): 49%
- Population Normal (%) (HEK-293T [1]; [10]): 84%
- Population Pyknosed Nuclei (%) (HEK-293T [1]; [10]): 58%
- Population Tubulin-Different-Phenotype (%) (HEK-293T [1]; [10]): 39%
- Total Cell Count (HEK-293T [1]; [10]): 265
- Population Apoptotic (%) (HEK-293T [1]; [11]): 22%
- Population Fragmented Nuclei (%) (HEK-293T [1]; [11]): 6%
- Population Healthy Nuclei (%) (HEK-293T [1]; [11]): 31%
- Population Hoechst High Intensity Objects (%) (HEK-293T [1]; [11]): 4%
- Population Membrane Permeable-Phenotype (%) (HEK-293T [1]; [11]): 5%
- Population Mitochondria Different-Phenotype (%) (HEK-293T [1]; [11]): 38%
- Population Mitotic Cells (%) (HEK-293T [1]; [11]): 77%
- Population Normal (%) (HEK-293T [1]; [11]): 95%
- Population Pyknosed Nuclei (%) (HEK-293T [1]; [11]): 62%
- Population Tubulin-Different-Phenotype (%) (HEK-293T [1]; [11]): 21%
- Total Cell Count (HEK-293T [1]; [11]): 199
- Population Apoptotic (%) (HEK-293T [1]; [12]): 51%
- Population Fragmented Nuclei (%) (HEK-293T [1]; [12]): 15%
- Population Healthy Nuclei (%) (HEK-293T [1]; [12]): 31%
- Population Hoechst High Intensity Objects (%) (HEK-293T [1]; [12]): 13%
- Population Membrane Permeable-Phenotype (%) (HEK-293T [1]; [12]): 2%
- Population Mitochondria Different-Phenotype (%) (HEK-293T [1]; [12]): 42%
- Population Mitotic Cells (%) (HEK-293T [1]; [12]): 48%
- Population Normal (%) (HEK-293T [1]; [12]): 86%
- Population Pyknosed Nuclei (%) (HEK-293T [1]; [12]): 52%
- Population Tubulin-Different-Phenotype (%) (HEK-293T [1]; [12]): 26%
- Total Cell Count (HEK-293T [1]; [12]): 305
- Population Apoptotic (%) (HEK-293T [1]; [13]): 10%
- Population Fragmented Nuclei (%) (HEK-293T [1]; [13]): 5%
- Population Healthy Nuclei (%) (HEK-293T [1]; [13]): 65%
- Population Hoechst High Intensity Objects (%) (HEK-293T [1]; [13]): 2%
- Population Membrane Permeable-Phenotype (%) (HEK-293T [1]; [13]): 1%
- Population Mitochondria Different-Phenotype (%) (HEK-293T [1]; [13]): 16%
- Population Mitotic Cells (%) (HEK-293T [1]; [13]): 89%
- Population Normal (%) (HEK-293T [1]; [13]): 97%
- Population Pyknosed Nuclei (%) (HEK-293T [1]; [13]): 29%
- Population Tubulin-Different-Phenotype (%) (HEK-293T [1]; [13]): 25%
- Total Cell Count (HEK-293T [1]; [13]): 349
- Population Apoptotic (%) (HEK-293T [1]; [14]): 46%
- Population Fragmented Nuclei (%) (HEK-293T [1]; [14]): 18%
- Population Healthy Nuclei (%) (HEK-293T [1]; [14]): 31%
- Population Hoechst High Intensity Objects (%) (HEK-293T [1]; [14]): 17%
- Population Membrane Permeable-Phenotype (%) (HEK-293T [1]; [14]): 0%
- Population Mitochondria Different-Phenotype (%) (HEK-293T [1]; [14]): 76%
- Population Mitotic Cells (%) (HEK-293T [1]; [14]): 53%
- Population Normal (%) (HEK-293T [1]; [14]): 82%
- Population Pyknosed Nuclei (%) (HEK-293T [1]; [14]): 49%
- Population Tubulin-Different-Phenotype (%) (HEK-293T [1]; [14]): 38%
- Total Cell Count (HEK-293T [1]; [14]): 280
- Population Apoptotic (%) (HEK-293T [1]; [15]): 28%
- Population Fragmented Nuclei (%) (HEK-293T [1]; [15]): 7%
- Population Healthy Nuclei (%) (HEK-293T [1]; [15]): 51%
- Population Hoechst High Intensity Objects (%) (HEK-293T [1]; [15]): 3%
- Population Membrane Permeable-Phenotype (%) (HEK-293T [1]; [15]): 4%
- Population Mitochondria Different-Phenotype (%) (HEK-293T [1]; [15]): 33%
- Population Mitotic Cells (%) (HEK-293T [1]; [15]): 71%
- Population Normal (%) (HEK-293T [1]; [15]): 96%
- Population Pyknosed Nuclei (%) (HEK-293T [1]; [15]): 41%
- Population Tubulin-Different-Phenotype (%) (HEK-293T [1]; [15]): 30%
- Total Cell Count (HEK-293T [1]; [15]): 233
- Population Apoptotic (%) (HEK-293T [1]; [16]): 44%
- Population Fragmented Nuclei (%) (HEK-293T [1]; [16]): 15%
- Population Healthy Nuclei (%) (HEK-293T [1]; [16]): 43%
- Population Hoechst High Intensity Objects (%) (HEK-293T [1]; [16]): 14%
- Population Membrane Permeable-Phenotype (%) (HEK-293T [1]; [16]): 10%
- Population Mitochondria Different-Phenotype (%) (HEK-293T [1]; [16]): 22%
- Population Mitotic Cells (%) (HEK-293T [1]; [16]): 55%
- Population Normal (%) (HEK-293T [1]; [16]): 85%
- Population Pyknosed Nuclei (%) (HEK-293T [1]; [16]): 41%
- Population Tubulin-Different-Phenotype (%) (HEK-293T [1]; [16]): 28%
- Total Cell Count (HEK-293T [1]; [16]): 343
- Population Apoptotic (%) (HEK-293T [1]; [17]): 8%
- Population Fragmented Nuclei (%) (HEK-293T [1]; [17]): 6%
- Population Healthy Nuclei (%) (HEK-293T [1]; [17]): 78%
- Population Hoechst High Intensity Objects (%) (HEK-293T [1]; [17]): 4%
- Population Membrane Permeable-Phenotype (%) (HEK-293T [1]; [17]): 4%
- Population Mitochondria Different-Phenotype (%) (HEK-293T [1]; [17]): 6%
- Population Mitotic Cells (%) (HEK-293T [1]; [17]): 91%
- Population Normal (%) (HEK-293T [1]; [17]): 95%
- Population Pyknosed Nuclei (%) (HEK-293T [1]; [17]): 14%
- Population Tubulin-Different-Phenotype (%) (HEK-293T [1]; [17]): 21%
- Total Cell Count (HEK-293T [1]; [17]): 595
- Population Apoptotic (%) (HEK-293T [1]; [18]): 57%
- Population Fragmented Nuclei (%) (HEK-293T [1]; [18]): 24%
- Population Healthy Nuclei (%) (HEK-293T [1]; [18]): 24%
- Population Hoechst High Intensity Objects (%) (HEK-293T [1]; [18]): 17%
- Population Membrane Permeable-Phenotype (%) (HEK-293T [1]; [18]): 1%
- Population Mitochondria Different-Phenotype (%) (HEK-293T [1]; [18]): 63%
- Population Mitotic Cells (%) (HEK-293T [1]; [18]): 42%
- Population Normal (%) (HEK-293T [1]; [18]): 82%
- Population Pyknosed Nuclei (%) (HEK-293T [1]; [18]): 51%
- Population Tubulin-Different-Phenotype (%) (HEK-293T [1]; [18]): 36%
- Total Cell Count (HEK-293T [1]; [18]): 280
- Population Apoptotic (%) (HEK-293T [1]; [19]): 17%
- Population Fragmented Nuclei (%) (HEK-293T [1]; [19]): 6%
- Population Healthy Nuclei (%) (HEK-293T [1]; [19]): 58%
- Population Hoechst High Intensity Objects (%) (HEK-293T [1]; [19]): 3%
- Population Membrane Permeable-Phenotype (%) (HEK-293T [1]; [19]): 5%
- Population Mitochondria Different-Phenotype (%) (HEK-293T [1]; [19]): 29%
- Population Mitotic Cells (%) (HEK-293T [1]; [19]): 82%
- Population Normal (%) (HEK-293T [1]; [19]): 96%
- Population Pyknosed Nuclei (%) (HEK-293T [1]; [19]): 35%
- Total Cell Count (HEK-293T [1]; [19]): 284
- Growth Rate (HEK-293T [2]; [3]): 1
- Growth Rate (HEK-293T [2]; [4]): 0
- Growth Rate (HEK-293T [2]; [5]): 0
- Growth Rate (HEK-293T [2]; [6]): 0
- Growth Rate (HEK-293T [2]; [7]): 0
